Experimental findings from ChEMBL document CHEMBL2163317, “Selective inhibition of the tumor marker aldo-keto reductase family member 1B10 by oleanolic acid” (J Nat Prod, 2011) are described below.

Assay [1] addresses T1, Aldo-keto reductase family 1 member B10 (Homo sapiens, UniProt O60218). Nature of the assay: Inhibition of reductase activity of N-terminal 6His-tagged human AKR1B10 expressed in Escherichia coli BL21(DE3) assessed as pyridine-3-aldehyde reduction. The gist of the method:
(§1)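 Forward reductase assay at 25 C with purified recombinant enzyme from E. coli BL21(DE3) pLysS. Buffer was 0.1 M potassium phosphate pH 7.4 with 0.1 mM NADPH and 0.2 mM pyridine-3-aldehyde. Rate read as NADPH absorbance change at 340 nm. IC50 reported as mean of at least three determinations. Selectivity is the AKR1B1 IC50 divided by the AKR1B10 IC50.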
Target sequence in this assay (O60218 whole entry): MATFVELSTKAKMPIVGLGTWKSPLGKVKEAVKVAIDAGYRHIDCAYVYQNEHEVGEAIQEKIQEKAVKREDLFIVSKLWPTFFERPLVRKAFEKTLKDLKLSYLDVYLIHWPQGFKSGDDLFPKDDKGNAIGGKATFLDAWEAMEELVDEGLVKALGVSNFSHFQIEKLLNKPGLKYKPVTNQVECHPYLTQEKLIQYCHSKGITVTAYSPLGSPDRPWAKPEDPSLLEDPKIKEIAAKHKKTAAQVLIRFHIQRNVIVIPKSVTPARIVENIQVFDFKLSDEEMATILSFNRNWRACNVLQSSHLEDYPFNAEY

For the next assay, the species on record is Homo sapiens. Nature of the assay: Selectivity ratio of IC50 for human recombinant AKR1B1 to IC50 for human AKR1B10. The procedure, abridged:
as §1

Assay [2] concerns the target Aldo-keto reductase family 1 member B1 (Homo sapiens, UniProt P15121). Put plainly: Inhibition of reductase activity of N-terminal 6His-tagged human recombinant AKR1B1 expressed in Escherichia coli BL21(DE3) assessed as assessed as pyridine-3-aldehyde reduction. The gist of the method:
as §1

Assay [3] concerns the target T1, Aldo-keto reductase family 1 member B10. Put plainly: Inhibition of N-terminal 6His-tagged human AKR1B10 overexpressed in human HeLa cells assessed as inhibition of […] at 1 uM pretreated for 2 hrs before [1-14C]farnesol challenge measured after 6 hrs. It counts as cell-based. The gist of the method: (§2)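 HeLa cells were transfected with a pGW1 plasmid carrying AKR1B10 cDNA. Culture was DMEM with 10% FBS at 37 C and 5% CO2. Cells were pretreated with inhibitor for 2 h, then incubated with 20 μM [1-14C] labelled substrate for 6 h. Inhibition of farnesal reduction is the mean of duplicate experiments.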
Target sequence in this assay (O60218 whole entry, looked up): as the sequence (O60218 whole entry) above

Assay [4] relates to HT-29. Put plainly: Cytotoxicity against human HT-29 cells after 96 hrs by trypan blue exclusion assay. It counts as functional. The conditions noted are these: HT-29, 96 h, read-out: LD50 (the source's name).
Assay [5] concerns HT-29. Put plainly: Inhibition of AKR1B10 mRNA expression in human HT-29 cells at 3 to 30 uM after 24 hrs by RT-PCR analysis. It counts as functional, cell-based. The procedure, abridged:
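HT29 cells were treated for 24 h with 3, 10 and 30 μM compound. Total RNA was then extracted, and AKR1B10 mRNA was analysed by reverse transcription-PCR.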

The test system of assay [6] is HT-29. Put plainly: Cytotoxicity against human HT-29 cells at 30 uM after 96 hrs by trypan blue exclusion assay. Format: functional, cell-based.
A further assay has as its target Phospholipase A2 (Homo sapiens, UniProt P04054). Put plainly: Inhibition of phospholipase A2.
Assay [7] deals with HT-29. Put plainly: Cytotoxicity against human HT-29 cells at 10 uM after 96 hrs by trypan blue exclusion assay. It counts as functional, cell-based.
In the next assay the target is DNA polymerase beta (Homo sapiens, UniProt P06746). Nature of the assay: Inhibition of DNA polymerase beta.
Assay [8] concerns HT-29. Put plainly: Cytotoxicity against human mitomycin C-resistant HT-29 cells assessed as growth inhibition after 96 hrs by trypan blue exclusion assay. Format: functional, cell-based.
In assay [9] the target is T1, Aldo-keto reductase family 1 member B10. Put plainly: Inhibition of N-terminal 6His-tagged human AKR1B10 overexpressed in human HeLa cells assessed as inhibition of […] pretreated for 2 hrs before [1-14C]farnesol challenge measured after 6 hrs. It counts as cell-based. The procedure, abridged:
as §2
Target sequence in this assay (O60218 whole entry, looked up): as the sequence (O60218 whole entry) above

The target in assay [10] is Aldo-keto reductase family 1 member B10 (Homo sapiens, UniProt O60218, W220Y). Put plainly: Competitive inhibition of dehydrogenase activity of N-terminal 6His-tagged human AKR1B10 W220Y mutant expressed in Escherichia coli BL21(DE3) assessed as NADP+-linked geraniol oxidation.
Assay [11] deals with T1, Aldo-keto reductase family 1 member B10. Nature of the assay: Competitive inhibition of dehydrogenase activity of N-terminal 6His-tagged human AKR1B10 expressed in Escherichia coli BL21(DE3) assessed as NADP+-linked geraniol oxidation.
Target sequence in this assay (O60218 whole entry): as above
The target is the same in assay [12]. Nature of the assay: Non-competitive inhibition of reductase activity of N-terminal 6His-tagged human AKR1B10 expressed in Escherichia coli BL21(DE3) assessed as pyridine-3-aldehyde reduction.
Target sequence in this assay (O60218 whole entry, looked up): as the sequence (O60218 whole entry) above
Assay [13] has as its target Aldo-keto reductase family 1 member B10 (Homo sapiens, UniProt O60218, K125L). Put plainly: Competitive inhibition of dehydrogenase activity of N-terminal 6His-tagged human AKR1B10 K125L mutant expressed in Escherichia coli BL21(DE3) assessed as NADP+-linked geraniol oxidation.
In assay [14] the target is Aldo-keto reductase family 1 member B10 (Homo sapiens, UniProt O60218, Q303S). Nature of the assay: Competitive inhibition of dehydrogenase activity of N-terminal 6His-tagged human AKR1B10 Q303S mutant expressed in Escherichia coli BL21(DE3) assessed as NADP+-linked geraniol oxidation.
Assay [15] concerns the target Aldo-keto reductase family 1 member B10 (Homo sapiens, UniProt O60218, V301L). Put plainly: Competitive inhibition of dehydrogenase activity of N-terminal 6His-tagged human AKR1B10 V301L mutant expressed in Escherichia coli BL21(DE3) assessed as NADP+-linked geraniol oxidation.

Activity calls are given as the source filed them. The rule behind the calls is not given here.

Sequence of Aldo-keto reductase family 1 member B10 (Homo sapiens, UniProt O60218, V301L) (O60218 whole entry V301L): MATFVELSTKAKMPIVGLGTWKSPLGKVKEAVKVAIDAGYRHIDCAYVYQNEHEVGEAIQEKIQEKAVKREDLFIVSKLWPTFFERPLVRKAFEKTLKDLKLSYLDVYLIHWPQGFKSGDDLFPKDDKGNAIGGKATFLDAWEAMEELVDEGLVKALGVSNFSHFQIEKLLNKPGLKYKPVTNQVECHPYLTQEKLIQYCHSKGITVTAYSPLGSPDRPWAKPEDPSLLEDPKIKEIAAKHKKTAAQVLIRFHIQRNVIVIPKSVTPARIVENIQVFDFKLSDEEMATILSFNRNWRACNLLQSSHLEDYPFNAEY
Sequence of Phospholipase A2 (P04054 whole entry): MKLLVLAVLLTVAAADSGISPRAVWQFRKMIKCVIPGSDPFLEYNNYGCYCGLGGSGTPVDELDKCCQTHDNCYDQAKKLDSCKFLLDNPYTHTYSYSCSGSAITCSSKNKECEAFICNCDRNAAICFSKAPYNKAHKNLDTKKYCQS
Sequence of Aldo-keto reductase family 1 member B10 (Homo sapiens, UniProt O60218, W220Y) (O60218 whole entry W220Y): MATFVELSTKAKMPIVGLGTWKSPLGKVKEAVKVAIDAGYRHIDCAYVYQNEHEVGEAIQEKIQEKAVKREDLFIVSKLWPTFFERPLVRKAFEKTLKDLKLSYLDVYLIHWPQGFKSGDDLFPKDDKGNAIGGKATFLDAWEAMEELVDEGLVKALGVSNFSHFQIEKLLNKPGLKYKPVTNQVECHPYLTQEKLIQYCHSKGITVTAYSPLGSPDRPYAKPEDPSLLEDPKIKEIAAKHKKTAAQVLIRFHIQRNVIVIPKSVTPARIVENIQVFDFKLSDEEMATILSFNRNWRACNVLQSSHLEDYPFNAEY
Sequence of Aldo-keto reductase family 1 member B10 (Homo sapiens, UniProt O60218, K125L) (O60218 whole entry K125L): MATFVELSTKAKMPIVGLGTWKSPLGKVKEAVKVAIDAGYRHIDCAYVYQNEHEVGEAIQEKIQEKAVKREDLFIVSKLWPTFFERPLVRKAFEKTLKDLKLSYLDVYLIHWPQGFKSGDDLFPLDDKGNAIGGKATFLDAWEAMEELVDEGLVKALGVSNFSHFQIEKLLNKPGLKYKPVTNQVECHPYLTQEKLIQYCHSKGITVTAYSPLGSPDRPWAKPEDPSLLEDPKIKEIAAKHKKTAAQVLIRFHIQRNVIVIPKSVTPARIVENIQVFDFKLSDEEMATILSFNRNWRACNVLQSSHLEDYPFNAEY
Sequence of Aldo-keto reductase family 1 member B10 (Homo sapiens, UniProt O60218, Q303S) (O60218 whole entry Q303S): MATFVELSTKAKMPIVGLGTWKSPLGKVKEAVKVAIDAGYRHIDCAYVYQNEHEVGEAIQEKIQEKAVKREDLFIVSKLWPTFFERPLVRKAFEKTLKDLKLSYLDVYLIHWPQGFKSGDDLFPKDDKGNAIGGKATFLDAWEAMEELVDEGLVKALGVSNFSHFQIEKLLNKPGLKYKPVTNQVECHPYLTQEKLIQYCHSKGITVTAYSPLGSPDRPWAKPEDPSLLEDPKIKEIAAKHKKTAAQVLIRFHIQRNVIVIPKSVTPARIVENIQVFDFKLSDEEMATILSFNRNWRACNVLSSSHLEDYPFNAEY

The IC50 is the point on the concentration scale where inhibition reaches its midpoint. `C[C@H]1[C@H](C)CC[C@]2(C(=O)O)CC[C@]3(C)C(=CC[C@@H]4[C@@]5(C)C[C@@H](O)[C@H](O)[C@@](C)(CO)[C@@H]5CC[C@]43C)[C@H]12` [ASIATIC ACID]: the IC50 amounted to 5.9 µM in [1] and 34 µM in [2]. The Ratio IC50 in the assay listed under Homo sapiens came out at 6.
`C=C(C)[C@@H]1CC[C@]2(C(=O)O)CC[C@]3(C)[C@H](CC[C@@H]4[C@@]5(C)CC[C@H](O)C(C)(C)[C@@H]5CC[C@]43C)[C@@H]12` [BETULINIC ACID]: the results for the concentration for half-maximal inhibition (IC50) in assay [1] and in assay [2] were 2 µM and 11 µM, respectively. The Ratio IC50 in the assay listed under Homo sapiens worked out at 6.
Take `CC1(C)[C@@H](O)CC[C@]2(C)[C@H]3C(=O)C=C4[C@@H]5C[C@@](C)(C(=O)O)CC[C@]5(C)CC[C@@]4(C)[C@]3(C)CC[C@@H]12` [ENOXOLONE]: in [3], the inhibition result was “Active”. Besides, the IC50 in assay [1] amounted to 4.9 µM; in [2], 280 µM. Further, in the assay filed under Homo sapiens, the Ratio IC50 came to 57.
In the case of `CC1(C)CC[C@]2(CO)CC[C@]3(C)C(=CC[C@@H]4[C@@]5(C)CC[C@H](O)C(C)(C)[C@@H]5CC[C@]43C)[C@@H]2C1` [ERYTHRODIOL], the half-maximal inhibitory concentration (IC50) in assay [1] amounted to 30 µM; in assay [2], 84 µM. In the assay filed under Homo sapiens, the Ratio IC50 came to 3.
A word on the Ki: it is the equilibrium dissociation constant of an inhibitor or competing ligand from its target. As for `C[C@H](CCC(=O)O)[C@H]1CC[C@H]2[C@@H]3CC[C@@H]4C[C@@H](O)CC[C@]4(C)[C@H]3CC[C@]12C` [ISOLITHOCHOLIC ACID], the Ki in assay [1] worked out at 0.015 µM.
In the case of `CC1(C)CC[C@]2(C(=O)O)CC[C@]3(C)C(=CC[C@@H]4[C@@]5(C)C[C@@H](O)[C@H](O)C(C)(C)[C@@H]5CC[C@]43C)[C@@H]2C1` [MASLINIC ACID], the IC50 turned out to be 0.63 µM in [1] and 72 µM in assay [2]. In addition, in the assay filed under Homo sapiens, the Ratio IC50 is 114.
Consider `CC1(C)CC[C@]2(C(=O)O)CC[C@]3(C)C(=CC[C@@H]4[C@@]5(C)CC[C@H](O)C(C)(C)[C@@H]5CC[C@]43C)[C@@H]2C1` [OLEANOLIC_ACID], for which the CC50 in the assay with HT-29 [4] was found to be 180 µM. For the same compound, in the assay on HT-29 [5], the inhibition result is “inactive”. Further, the result in the assay with HT-29 [6] and in the assay with HT-29 [7] was Active. In addition, the inhibition result in assay [3] was “Active”. The IC50 at Phospholipase A2 was 3 µM; against DNA polymerase beta, 3 µM; in assay [2], 124 µM. Moreover, the “growth inhibition (GI)” value in the assay with HT-29 [8] is “Dose-dependent effect”.
Regarding `COc1ccc2c(C(=S)N(C)CC(=O)O)cccc2c1C(F)(F)F` [TOLRESTAT], the result in the assay on HT-29 [6] was Active. The Ki in assay [1] is 0.05 µM. For the same compound, the inhibition entry in assay [9] is “Active”.
On to `C[C@H]1[C@H](C)CC[C@]2(C(=O)O)CC[C@]3(C)C(=CC[C@@H]4[C@@]5(C)CC[C@H](O)C(C)(C)[C@@H]5CC[C@]43C)[C@H]12` [URSOLIC ACID], for which the Ki came to 6 µM in assay [10]; 2 µM in [11]; 2.8 µM in [13]; 3.7 µM in assay [14]; 2.1 µM in [15]. In [12], the inhibition result was “Active”. Moreover, the IC50 in assay [1] worked out at 4 µM; in assay [2] it was 41 µM. In addition, in the assay listed under Homo sapiens, the Ratio IC50 amounted to 10.
